# Laboratory results reported in ChEMBL document CHEMBL2311271 (Eur J Med Chem, 2013).
# Tests used:
# OS-RC-2 = assay: Cytotoxicity against human OS-RC2 cells by MTT assay; assay type: functional, cell-based
# Summary of the method: (§1)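 Cells grown in RPMI-1640 with 10% fetal calf serum plus penicillin and streptomycin, 37 °C, 5% CO₂. Compounds in DMSO, final ≤2% (v/v), tested in 96-well cultures with MTT staining. IC₅₀ = concentration cutting optical density 50% versus untreated cells; three replicate wells per point; mean of three independent determinations.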
# 769-P = assay: Cytotoxicity against human 769-P cells by MTT assay; assay type: functional, cell-based; summary of the method: as §1
# KB = assay: Cytotoxicity against human KB cells by MTT assay; assay type: functional, cell-based; summary of the method: as §1
# 786-0 = assay: Cytotoxicity against human 786-0 cells by MTT assay; assay type: functional, cell-based; summary of the method: as §1
# U-251 = assay: Cytotoxicity against human U251 cells by MTT assay; assay type: functional, cell-based; summary of the method: as §1
# HT-29 = assay: Cytotoxicity against human HT-29 cells by MTT assay; assay type: functional, cell-based; summary of the method: as §1
# [1] = Antitumor activity against mouse Sarcoma 180 cells xenografted in mouse assessed as tumor inhibition at 2.5 mg/kg, ip qd for 7 days measured every 3 days for 21 days; assay type: functional; conditions: Sarcoma-180, ip, route intraperitoneal
# [2] = system: Lewis lung carcinoma cell line; assay: Antitumor activity against mouse LLC cells xenografted in mouse assessed as tumor inhibition at 2.5 mg/kg, ip qd for 7 days measured every 3 days for 21 days; assay type: functional; conditions: route intraperitoneal
# A-375 = assay: Cytotoxicity against human A375 cells by MTT assay; assay type: functional, cell-based; summary of the method: as §1
# A549 = assay: Cytotoxicity against human A549 cells by MTT assay; assay type: functional, cell-based; summary of the method: as §1
# [3] = Acute toxicity in ip dosed C57BL/6 mouse measured up to 14 days; assay type: organism-based; conditions: in vivo
# Summary of the method: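 Healthy C57BL/6 mice (9–12 weeks, 18–22 g), fasted overnight, 10 per group (5 male, 5 female). Single i.p. dose, 1.0 to 500 mg/kg in 0.5% CMC-Na. Watched continuously for 2 h, intermittently over 24 h, then occasionally to day 14 for behaviour, deaths and delayed effects. Heart, liver and kidneys inspected at necropsy. LD50 derived graphically.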
# CWR22R = assay: Cytotoxicity against human 22Rv1 cells by MTT assay; assay type: functional, cell-based; summary of the method: as §1
# [4] = Cytotoxicity against human Blu-87 cells by MTT assay; assay type: functional, cell-based; summary of the method: as §1
# SCaBER = assay: Cytotoxicity against human SCaBER cells by MTT assay; assay type: functional, cell-based; summary of the method: as §1
# Mus musculus = assay: Neurotoxicity in ip dosed C57BL/6 mouse assessed as tremble, twitch, jumping and supination response; assay type: toxicity, organism-based; conditions: in vivo
# Summary of the method: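 C57BL/6 mice (9–12 weeks, 18–22 g), fasted overnight with water, dosed i.p. with 1.0–500 mg/kg in 0.5% CMC-Na; 10 per group (5 male, 5 female). Watched continuously 2 h for tremor, twitch, jumping, supination and other behavior, then intermittently to 24 h and occasionally to 14 days; killed day 14, with heart, liver and kidneys inspected.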
# [5] = Antitumor activity against mouse Sarcoma 180 cells xenografted in mouse assessed as tumor inhibition at 1 mg/kg, ip qd for 7 days measured every 3 days for 21 days; assay type: functional; conditions: Sarcoma-180, ip, route intraperitoneal
# [6] = system: Lewis lung carcinoma cell line; assay: Antitumor activity against mouse LLC cells xenografted in mouse assessed as tumor inhibition at 1 mg/kg, ip qd for 7 days measured every 3 days for 21 days; assay type: functional; conditions: route intraperitoneal
# Bel-7402 = assay: Cytotoxicity against human Bel7402 cells by MTT assay; assay type: functional, cell-based; summary of the method: as §1
# HeLa = assay: Cytotoxicity against human HeLa cells by MTT assay; assay type: functional, cell-based; summary of the method: as §1
# [7] = Antitumor activity against mouse Sarcoma 180 cells xenografted in mouse assessed as tumor inhibition at 20 mg/kg, ip qd for 7 days measured every 3 days for 21 days; assay type: functional; conditions: Sarcoma-180, ip, route intraperitoneal
# MCF7 = assay: Cytotoxicity against human MCF7 cells by MTT assay; assay type: functional, cell-based; summary of the method: as §1
# BGC-823 = assay: Cytotoxicity against human BGC823 cells by MTT assay; assay type: functional, cell-based; summary of the method: as §1
# HepG2 = assay: Cytotoxicity against human HepG2 cells by MTT assay; assay type: functional, cell-based; summary of the method: as §1
# [8] = system: Lewis lung carcinoma cell line; assay: Antitumor activity against mouse LLC cells xenografted in mouse assessed as tumor inhibition at 20 mg/kg, ip qd for 7 days measured every 3 days for 21 days; assay type: functional; conditions: route intraperitoneal
# [9] = system: Lewis lung carcinoma cell line; assay: Antitumor activity against mouse LLC cells xenografted in mouse assessed as tumor inhibition at 3 mg/kg, ip qd for 7 days measured every 3 days for 21 days; assay type: functional; conditions: route intraperitoneal
# [10] = Antitumor activity against mouse Sarcoma 180 cells xenografted in mouse assessed as tumor inhibition at 3 mg/kg, ip qd for 7 days measured every 3 days for 21 days; assay type: functional; conditions: Sarcoma-180, ip, route intraperitoneal
# [11] = Antitumor activity against mouse Sarcoma 180 cells xenografted in mouse assessed as tumor inhibition at 1.2 mg/kg, ip qd for 7 days measured every 3 days for 21 days; assay type: functional; conditions: Sarcoma-180, ip, route intraperitoneal
# [12] = system: Lewis lung carcinoma cell line; assay: Antitumor activity against mouse LLC cells xenografted in mouse assessed as tumor inhibition at 1.2 mg/kg, ip qd for 7 days measured every 3 days for 21 days; assay type: functional; conditions: route intraperitoneal
# [13] = system: Lewis lung carcinoma cell line; assay: Antitumor activity against mouse LLC cells xenografted in mouse assessed as tumor inhibition at 0.63 mg/kg, ip qd for 7 days measured every 3 days for 21 days; assay type: functional; conditions: route intraperitoneal
# [14] = Antitumor activity against mouse Sarcoma 180 cells xenografted in mouse assessed as tumor inhibition at 0.63 mg/kg, ip qd for 7 days measured every 3 days for 21 days; assay type: functional; conditions: Sarcoma-180, ip, route intraperitoneal
# [15] = system: Lewis lung carcinoma cell line; assay: Antitumor activity against mouse LLC cells xenografted in mouse assessed as tumor inhibition at 40 mg/kg, ip qd for 7 days measured every 3 days for 21 days; assay type: functional; conditions: route intraperitoneal
# [16] = Antitumor activity against mouse Sarcoma 180 cells xenografted in mouse assessed as tumor inhibition at 40 mg/kg, ip qd for 7 days measured every 3 days for 21 days; assay type: functional; conditions: Sarcoma-180, ip, route intraperitoneal
# [17] = Antitumor activity against mouse Sarcoma 180 cells xenografted in mouse assessed as tumor inhibition at 30 mg/kg, ip qd for 7 days measured every 3 days for 21 days; conditions: Sarcoma-180, ip, read-out: INH
# [18] = system: Lewis lung carcinoma cell line; assay: Antitumor activity against mouse LLC cells xenografted in mouse assessed as tumor inhibition at 30 mg/kg, ip qd for 7 days measured every 3 days for 21 days; conditions: read-out: INH
# [19] = system: Lewis lung carcinoma cell line; assay: Antitumor activity against mouse LLC cells xenografted in mouse assessed as tumor inhibition at 7.5 mg/kg, ip qd for 7 days measured every 3 days for 21 days; assay type: functional; conditions: route intraperitoneal
# Summary of the method: (§2)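 Tumour cells passaged in mice for 7 days, then harvested. Viable cells (2 × 10⁶/mouse) injected s.c. into the armpit. Starting 24 h later, compound given i.p. once daily for 7 days, 10 female mice per group. Mice killed on day 21 after inoculation and tumours excised and weighed. Inhibition = (C − T)/C × 100, using mean tumour weights of treated (T) and negative control (C) groups.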
# [20] = Antitumor activity against mouse Sarcoma 180 cells xenografted in mouse assessed as tumor inhibition at 7.5 mg/kg, ip qd for 7 days measured every 3 days for 21 days; assay type: functional; conditions: Sarcoma-180, ip, route intraperitoneal; summary of the method: as §2
SMILES,IC50 (OS-RC-2) [µM],IC50 (769-P) [µM],IC50 (KB) [µM],IC50 (786-0) [µM],IC50 (U-251) [µM],IC50 (HT-29) [µM],IC50 (A-375) [µM],IC50 (A549) [µM],LD50 at 336 h [3] [mg/kg],IC50 (CWR22R) [µM],IC50 [4] [µM],IC50 (SCaBER) [µM],Activity (Mus musculus),IC50 (Bel-7402) [µM],IC50 (HeLa) [µM],IC50 (MCF7) [µM],IC50 (BGC-823) [µM],IC50 (HepG2) [µM],other results
CCn1c2cc(OCc3c(F)c(F)c(F)c(F)c3F)ccc2c2cc[n+](Cc3ccccc3)c(C)c21.[Br-],1.8,13,13.8,2.9,6.6,1.6,3.8,1.8,12.5,< 1.4,17.7,6.8,Non-toxic,–,–,–,–,–,inhibition in vivo at 2.5 mg/kg [1]: 36.9%; inhibition in vivo at 2.5 mg/kg [2]: 23.7%
Cc1c2c(cc[n+]1Cc1ccccc1)c1ccc(OCc3ccccc3)cc1n2CC(C)C.[Br-],4.6,2.4,< 1.5,< 1.5,< 1.5,3.4,3.3,3.5,5,< 1.5,6.9,4.6,Non-toxic,–,–,–,–,–,inhibition in vivo at 1 mg/kg [5]: 52.6%; inhibition in vivo at 1 mg/kg [6]: 23.7%
CCC(CC)Oc1ccc2c3ccnc(C)c3n(CCCc3ccccc3)c2c1,–,–,–,–,–,–,–,–,100,–,–,–,Non-toxic,34.3,70.1,41.9,18.3,7.3,inhibition in vivo at 20 mg/kg [7]: 30.1%; inhibition in vivo at 20 mg/kg [8]: 27.1%
CCn1c2cc(OCC(C)C)ccc2c2cc[n+](Cc3ccccc3)c(C)c21.[Br-],10.6,5.2,< 1.7,8.5,17.3,4,7.8,11.6,12.5,–,25.9,34.1,Non-toxic,3.2,4.9,11.1,10.6,9.6,inhibition in vivo at 2.5 mg/kg [1]: 44.2%; inhibition in vivo at 2.5 mg/kg [2]: 30%
CCn1c2cc(OCCCc3ccccc3)ccc2c2cc[n+](Cc3ccccc3)c(C)c21.[Br-],2.2,5,< 1.5,1.5,10.5,4.2,2.4,2.3,15,–,17.3,16.2,Non-toxic,2.4,2.2,2.8,7.6,7.6,inhibition in vivo at 3 mg/kg [9]: 27.2%; inhibition in vivo at 3 mg/kg [10]: 53.1%
CCCCCCCCOc1ccc2c3cc[n+](Cc4ccccc4)c(C)c3n(CCCC)c2c1,< 1.5,< 1.5,< 1.5,< 1.5,2,3.2,< 1.5,< 1.5,–,2.9,2,4.6,–,0.86,4,4.1,3.7,2.7,–
Cc1c2c(cc[n+]1Cc1ccccc1)c1ccc(OCC(C)C)cc1n2CC(C)C,8.3,< 1.5,< 1.5,3.4,4.5,4.2,3.9,4.3,–,2.6,5.2,12.8,–,4.3,2.1,2.9,5.4,5.7,–
CCC(CC)Oc1ccc2c3cc[n+](Cc4ccccc4)c(C)c3n(CCCc3ccccc3)c2c1.[Br-],2.5,< 1.5,< 1.5,< 1.5,2.1,2,< 1.5,2,6.25,< 1.5,2.1,4.4,Non-toxic,0.81,1.5,1.8,2.5,3.1,inhibition in vivo at 1.2 mg/kg [11]: 41.5%; inhibition in vivo at 1.2 mg/kg [12]: 28%
Cc1c2c(cc[n+]1Cc1ccccc1)c1ccc(OCCCc3ccccc3)cc1n2CCCc1ccccc1.[Br-],3.1,2.9,< 1.5,2.2,0.74,2,< 1.5,3.3,3.75,2.3,1.5,7.7,Non-toxic,2,3.1,6.6,2.5,3.8,inhibition in vivo at 0.63 mg/kg [13]: 33.7%; inhibition in vivo at 0.63 mg/kg [14]: 46.1%
CCn1c2cc(OCC(C)C)ccc2c2ccnc(C)c21,32,27,20.3,24.3,44.6,16.9,–,30.3,200,–,14.2,16.4,Non-toxic,21.9,23.3,13.2,29.8,20.8,inhibition in vivo at 40 mg/kg [15]: 20.8%; inhibition in vivo at 40 mg/kg [16]: 27.8%
CCn1c2cc(OCCCc3ccccc3)ccc2c2ccnc(C)c21,–,22.6,22.6,13.2,28,11.8,19.7,22.6,200,–,16.7,6.5,Non-toxic,13.5,30.2,> 100,11.9,11.4,inhibition in vivo at 40 mg/kg [15]: 21.7%; inhibition in vivo at 40 mg/kg [16]: 26%
O=P1(N(CCCl)CCCl)NCCCO1 (stereo unspecified) [CYCLOPHOSPHAMIDE ANHYDROUS],–,–,–,–,–,–,–,–,–,–,–,–,Non-toxic,–,–,–,–,–,inhibition in vivo at 30 mg/kg [17]: 88.7%; inhibition in vivo at 30 mg/kg [18]: 85.6%
COc1ccc2c(c1)[nH]c1c(C)nccc12 [HARMINE],–,–,–,–,–,–,–,–,–,–,–,–,Toxic,–,–,–,–,–,inhibition in vivo at 7.5 mg/kg [19]: 33.7%; inhibition in vivo at 7.5 mg/kg [20]: 30.8%
